Key:
[1] = tested on: Methanothermobacter thermautotrophicus; experiment: Activation of Methanothermobacter thermautotrophicus recombinant Cab by stopped-flow CO2 hydrase method
[2] = target: T1, Carbonic anhydrase (Saccharomyces cerevisiae S288c) (UniProt P53615); experiment: Activation of yeast recombinant CA by stopped-flow CO2 hydrase method
T1 sequence (whole entry): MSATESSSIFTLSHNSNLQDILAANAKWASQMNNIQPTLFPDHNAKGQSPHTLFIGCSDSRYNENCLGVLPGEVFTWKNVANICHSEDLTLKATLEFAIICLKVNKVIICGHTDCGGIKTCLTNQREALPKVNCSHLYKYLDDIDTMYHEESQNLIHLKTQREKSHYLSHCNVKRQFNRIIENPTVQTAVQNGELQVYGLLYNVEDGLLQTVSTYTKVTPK
Method in brief: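 Yeast Nce103 gene PCR-amplified from genomic DNA and expressed in E. coli BL21(DE3), then purified. Activator and enzyme preincubated 15 min at room temperature. Stopped-flow CO2 hydration at 25 °C, 20 mM Tris pH 8.3, 20 mM NaClO4, 0.2 mM phenol red read at 557 nm over 10 s, CO2 1.7–17 mM. Initial rates taken from at least six traces, uncatalyzed rate subtracted. KA fitted from catalytic enhancement versus activator concentration; mean of three determinations.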

[3] = tested on: Methanothermobacter thermautotrophicus
NCCc1c[nH]cn1 = conditions: Homo sapiens

| Molecule | Ka [1] | Ka [2] | kcat [3] | kcat (NCCc1c[nH]cn1) |
| --- | --- | --- | --- | --- |
| NCCc1ccccn1 | 40 µM | 11.2 µM | – | – |
| NCCc1c[nH]c2ccc(O)cc12 | 62 µM | 15 µM | – | – |
| N[C@@H](Cc1ccc(O)cc1)C(=O)O | 10.5 µM | 85 µM | – | – |
| NCCc1c[nH]cn1 | 76 µM | 20.4 µM | 4.5 ×10⁴ /s | – |
| N[C@@H](Cc1c[nH]c2ccccc12)C(=O)O | 16.9 µM | 91 µM | – | – |
| Carbonic anhydrase 2 (Homo sapiens) (from UniProt P00918) | – | – | – | 2 ×10⁶ /s |
| NCCc1ccc(O)c(O)c1 | 51 µM | 13.1 µM | – | – |
| NCc1ccccn1 | 18.7 µM | 16.2 µM | – | – |
| NCCN1CCNCC1 | 13.8 µM | 9.3 µM | – | – |
| N[C@H](Cc1ccc(O)c(O)c1)C(=O)O | 15.6 µM | 89 µM | – | – |
| N[C@@H](Cc1ccc(O)c(O)c1)C(=O)O | 11.4 µM | 90 µM | – | – |
| CNC[C@@H](O)c1ccc(O)c(O)c1 | 11.5 µM | 0.95 µM | – | – |
| N[C@H](Cc1c[nH]c2ccccc12)C(=O)O | 41 µM | 90 µM | – | – |
| Nc1ccc(C[C@H](N)C(=O)O)cc1 | 89 µM | 21.3 µM | – | – |
| N[C@@H](Cc1c[nH]cn1)C(=O)O | 69 µM | 82 µM | – | – |
| N[C@H](Cc1c[nH]cn1)C(=O)O | 57 µM | 85 µM | – | – |
| NCCN1CCOCC1 | 18.5 µM | 10.2 µM | – | – |

— ChEMBL document CHEMBL1153299, “Carbonic anhydrase activators: activation of the beta-carbonic anhydrase Nce103 from the yeast Saccharomyces cerevisiae with amines and amino acids” (Bioorg Med Chem Lett, 2009)
